Experimental data from ChEMBL document CHEMBL1146056, “Microwave-accelerated synthesis of P1'-extended HIV-1 protease inhibitors encompassing a tertiary alcohol in the transition-state mimicking scaffold” (J Med Chem, 2006).

Experiments:
[1] = molecular target: Human immunodeficiency virus type 1 protease (Human immunodeficiency virus 1, UniProt Q72874); assay: Inhibition of HIV1 protease
[2] = tested on: Human immunodeficiency virus 1; assay: Antiviral activity against HIV1 in MT4 cells; type: functional, organism-based; settings: Human immunodeficiency virus 1, MT4
Procedure, shortened: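 HIV-1-infected MT4 cells; antiviral activity reported as EC50 (µM).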

[3] = tested on: MT4; assay: Cytotoxicity against MT4 cells; type: functional; settings: Homo sapiens
Procedure, shortened: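 Cytotoxicity reported as CC50 (µM).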

[4] = Permeability in Caco-2 cells at 10 uM; type: ADME, cell-based; settings: human, read-out: permeability
Procedure, shortened: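 Caco-2 cell monolayer; membrane permeation expressed as apparent permeability Papp (10^-6 cm/s).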

[5] = Intrinsic clearance in human liver microsome at 2 uM; type: ADME; settings: liver microsomes
Procedure, shortened: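 Stability in liver microsome homogenate, expressed as intrinsic clearance (Clint, µL/min/mg).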

Compound	Ki [1]	EC50 [2]	CC50 [3]	Papp at 10 µM [4]	microsomal CLint at 2 µM [5]
COC(=O)N[C@H](C(=O)NN(Cc1cccc(C#Cc2ccccc2)c1)C[C@@](O)(Cc1ccccc1)C(=O)N[C@H]1c2ccccc2C[C@H]1O)C(C)(C)C	23 nM	> 10000 nM	> 10000 nM	–	–
COC(=O)N[C@H](C(=O)NN(Cc1ccc(-c2c(C)noc2C)cc1)C[C@@](O)(Cc1ccccc1)C(=O)N[C@H]1c2ccccc2C[C@H]1O)C(C)(C)C	3.8 nM	1100 nM	> 10000 nM	–	–
COC(=O)N[C@H](C(=O)NN(Cc1cccc(-c2ccccc2)c1)C[C@@](O)(Cc1ccccc1)C(=O)N[C@H]1c2ccccc2C[C@H]1O)C(C)(C)C	23 nM	> 10000 nM	> 10000 nM	–	–
COC(=O)N[C@H](C(=O)NN(Cc1ccc(/C=C/c2ccccc2)cc1)C[C@@](O)(Cc1ccccc1)C(=O)N[C@H]1c2ccccc2C[C@H]1O)C(C)(C)C	–	> 10000 nM	> 10000 nM	–	–
COC(=O)N[C@H](C(=O)NN(Cc1ccc(-c2cc3ccccc3s2)cc1)C[C@@](O)(Cc1ccccc1)C(=O)N[C@H]1c2ccccc2C[C@H]1O)C(C)(C)C	–	> 10000 nM	> 10000 nM	–	–
COC(=O)N[C@H](C(=O)NN(Cc1ccc(-c2ccccn2)cc1)C[C@@](O)(Cc1ccccc1)C(=O)N[C@H]1c2ccccc2C[C@H]1O)C(C)(C)C	–	900 nM	> 10000 nM	–	–
COC(=O)N[C@H](C(=O)NN(Cc1ccc(-c2ccncc2)cc1)C[C@@](O)(Cc1ccccc1)C(=O)N[C@H]1c2ccccc2C[C@H]1O)C(C)(C)C	–	220 nM	> 10000 nM	–	–
COC(=O)N[C@H](C(=O)NN(Cc1cccc(C#Cc2ccccn2)c1)C[C@@](O)(Cc1ccccc1)C(=O)N[C@H]1c2ccccc2C[C@H]1O)C(C)(C)C	22 nM	> 10000 nM	> 10000 nM	–	–
COC(=O)N[C@H](C(=O)NN(Cc1cccc(-c2cccnc2)c1)C[C@@](O)(Cc1ccccc1)C(=O)N[C@H]1c2ccccc2C[C@H]1O)C(C)(C)C	12 nM	> 10000 nM	6800 nM	11 ×10⁻⁶ cm/s	190 µL/min/mg
COC(=O)N[C@H](C(=O)NN(Cc1ccc(C#Cc2cccnc2)cc1)C[C@@](O)(Cc1ccccc1)C(=O)N[C@H]1c2ccccc2C[C@H]1O)C(C)(C)C	7.8 nM	750 nM	> 10000 nM	–	–
COC(=O)N[C@H](C(=O)NN(Cc1ccc(-c2ccc3c(c2)OCO3)cc1)C[C@@](O)(Cc1ccccc1)C(=O)N[C@H]1c2ccccc2C[C@H]1O)C(C)(C)C	11 nM	1000 nM	> 10000 nM	–	–
COC(=O)N[C@H](C(=O)NN(Cc1ccc(Br)cc1)C[C@@](O)(Cc1ccccc1)C(=O)N[C@H]1c2ccccc2C[C@H]1O)C(C)(C)C	–	1100 nM	> 10000 nM	–	–
COC(=O)N[C@H](C(=O)NN(Cc1ccc(-c2cccnc2)cc1)C[C@@](O)(Cc1ccccc1)C(=O)N[C@H]1c2ccccc2C[C@H]1O)C(C)(C)C	–	180 nM	> 10000 nM	33 ×10⁻⁶ cm/s	154 µL/min/mg
COC(=O)N[C@H](C(=O)NN(Cc1cccc(-c2ccccn2)c1)C[C@@](O)(Cc1ccccc1)C(=O)N[C@H]1c2ccccc2C[C@H]1O)C(C)(C)C	15 nM	> 10000 nM	4400 nM	–	–
COC(=O)N[C@H](C(=O)NN(Cc1ccc(C#Cc2ccccc2)cc1)C[C@@](O)(Cc1ccccc1)C(=O)N[C@H]1c2ccccc2C[C@H]1O)C(C)(C)C	15 nM	> 10000 nM	> 10000 nM	–	–
COC(=O)N[C@H](C(=O)NN(Cc1ccc(-c2cnccn2)cc1)C[C@@](O)(Cc1ccccc1)C(=O)N[C@H]1c2ccccc2C[C@H]1O)C(C)(C)C	2.1 nM	1000 nM	7800 nM	–	–
COC(=O)N[C@H](C(=O)NN(Cc1cccc(/C=C/c2ccccc2)c1)C[C@@](O)(Cc1ccccc1)C(=O)N[C@H]1c2ccccc2C[C@H]1O)C(C)(C)C	14 nM	> 10000 nM	> 10000 nM	–	–
COC(=O)N[C@H](C(=O)NN(Cc1cccc(Br)c1)C[C@@](O)(Cc1ccccc1)C(=O)N[C@H]1c2ccccc2C[C@H]1O)C(C)(C)C	18 nM	3300 nM	> 10000 nM	–	–
COC(=O)N[C@H](C(=O)NN(Cc1cccc(-c2ccncc2)c1)C[C@@](O)(Cc1ccccc1)C(=O)N[C@H]1c2ccccc2C[C@H]1O)C(C)(C)C	93 nM	2000 nM	> 10000 nM	–	–
COC(=O)N[C@H](C(=O)NN(Cc1cccc(C#Cc2cccnc2)c1)C[C@@](O)(Cc1ccccc1)C(=O)N[C@H]1c2ccccc2C[C@H]1O)C(C)(C)C	18 nM	> 10000 nM	> 10000 nM	–	–
COC(=O)N[C@H](C(=O)NN(Cc1ccc(-c2ccccc2)cc1)C[C@@](O)(Cc1ccccc1)C(=O)N[C@H]1c2ccccc2C[C@H]1O)C(C)(C)C	–	700 nM	> 10000 nM	–	–
COC(=O)N[C@H](C(=O)NN(Cc1ccc(C#Cc2ccccn2)cc1)C[C@@](O)(Cc1ccccc1)C(=O)N[C@H]1c2ccccc2C[C@H]1O)C(C)(C)C	9 nM	1000 nM	4900 nM	–	–
